Measured values as given in ChEMBL document CHEMBL1828537, “Halogenated 2'-benzoylpyridine thiosemicarbazone (XBpT) chelators with potent and selective anti-neoplastic activity: relationship to intracellular redox activity” (J Med Chem, 2011).

Experiments:
[1] = tested on: SK-N-MC; experiment: Antiproliferative activity against human SK-N-MC cells after 72 hrs by MTS assay; type: functional, cell-based
[2] = Toxicity in human SK-N-MC cells assessed as cell viability after 3 hrs by trypan blue staining; type: cell-based; design: concentration or dose not given beside the values; conditions: read-out: Activity
Procedure, shortened: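 Viability of SK-N-MC cells judged by Trypan blue staining after the 3 h chelator incubation used in the 59Fe mobilization assays.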

[3] = tested on: SK-N-MC; experiment: Induction of intracellular reactive oxygen species production in human SK-N-MC cells assessed as oxidation of H2DCF into DCF at 25 uM after 3 hrs by FACS analysis relative to control; type: functional
[4] = tested on: MRC5; experiment: Cytotoxicity against human MRC5 cells after 72 hrs […]; type: cell-based; conditions: MRC5, 72 h
[5] = Therapeutic index, ratio of IC50 for human MRC5 cells to IC50 for human SK-N-MC cells; type: cell-based; conditions: MRC5 cells and SK-N-MC cells, read-out: Ratio IC50
[6] = tested on: SK-N-MC; experiment: 59Fe uptake from transferrin in human SK-N-MC cells at 25 uM after 3 hrs relative to control
[7] = tested on: M109; experiment: Anticancer activity against mouse M109 cells xenografted in iv dosed CD2F1 mouse assessed as reduction in tumor growth after 5 days; type: functional
[8] = tested on: SK-N-MC; experiment: Induction of Fe efflux in human SK-N-MC cells assessed as release of intracellular 59Fe up to 25 uM after 3 hrs by gamma-scintillation counting; type: functional

SMILES | IC50 [1] | viability at 3 h [2] | Activity [3] | IC50 [4] | selectivity ratio [5] | level, % of control at 25 µM [6] | inhibition (INH) [7] | Activity [8]
CN(C)C(=S)N/N=C(\c1ccccc1)c1ccccn1 | 9 nM | > 99% | 156% | 1010 nM | 116 | – | – | –
NC(=S)N/N=C(\c1ccccc1)c1ccccn1 | 5590 nM | > 99% | – | > 25000 nM | – | – | – | –
CNC(=S)N/N=C(\c1ccccc1)c1ccccn1 | 24 nM | > 99% | 114% | 2320 nM | 96 | – | – | –
CN(C)C(=S)NN=C(c1ccccn1)c1ccccn1 | 4 nM | > 99% | – | – | – | 4% | 50% | 53%
O=C(N/N=C/c1c(O)ccc2ccccc12)c1ccncc1 | 2530 nM | > 99% | – | – | – | 6% | – | 55%
CCNC(=S)N/N=C(\c1ccccc1)c1ccccn1 | 12 nM | > 99% | 138% | 738 nM | 64 | – | – | –
CC(=O)N(O)CCCCCNC(=O)CCC(=O)N(O)CCCCCNC(=O)CCC(=O)N(O)CCCCCN [DEFEROXAMINE] | 22700 nM | > 99% | – | – | – | 74% | – | 23%
